As a reminder, the IC50 is the concentration at which inhibition is half-maximal.

Data set [1] relates to Wi-38 normal human lung fibroblast cells. Kind of data set: MTT assay against normal human cell line. The data set is classed as cell-based. Summed up: (§1)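 Cytotoxicity by MTT, run side by side on MCF-7 and MDA-MB231 breast cancer cells and Wi-38 normal human fibroblasts, with doxorubicin as reference. IC50 was determined for each line, and IC100 also on Wi-38. Selectivity indices express selectivity toward each breast cancer line over the normal Wi-38 cells.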
Background: Tetrazolium assays rely on reduction of a dye to a coloured formazan, in cell work by metabolically active cells.

In the next data set the test system is calf thymus DNA (ctDNA). Kind of data set: DNA damage by terbium. The data set is classed as biochemical. To be noted: 24 h incubation, Tb fluorescence 545 nm.
The subject of data set [2] is MCF-7 cells. Kind of data set: MCF-7 cell cycle analysis by flow cytometry. Format: cell-based, human. To be noted: MCF-7, 24 h treatment with IC50. In general terms: A flow cytometer gives signals particle by particle.
Data set [3] relates to MCF-7 cells. Kind of data set: Annexin V-FITC/PI double staining apoptosis assay. The data set is classed as cell-based, human. Particulars: MCF-7, 24 h treatment with IC50.
The test system of a further data set is MDA-MB 231 cells. Kind of data set: MTT assay against human breast cancer cell line MDA-MB 231. The data set is classed as cell-based. Summed up:
as §1

In data set [4] the test system is MCF-7 cells. Kind of data set: MTT assay against human breast cancer cell line MCF-7. The data set is classed as cell-based. Summed up: as §1

As for `CC(=O)Nc1c(N)nc(SCC(=O)NN)[nH]c1=O` [Compound 5, N-(4-amino-2-((2-hydrazinyl-2-oxoethyl)thio)-6-oxo-1,6-dihydropyrimidin-5-yl)acetamide], in data set [1] (Homo sapiens, WI-38, 72 h, read-out: Wi-38 IC50), the IC50 turned out to be 801 ± 31 nM. Moreover, the “Wi-38 IC100” value in data set [1] (MTT, 72 h, SI calls it EC100, dose at 100% cell viability, mean ± SEM) worked out at 0.240 ± 0.003 µM. In addition, in the data set with calf thymus DNA (ctDNA), the “LOD (minimum concentration inducing detectable DNA damage)” value was 10.64 nM and the LOQ amounted to 35.48 nM. Moreover, the “cell cycle distribution compared to untreated cells” value in the data set on MCF-7 cells [2] is reported as “increased DNA content during S”. In the data set on MCF-7 cells [3], the early apoptosis came out at 29.11% and the late apoptosis is recorded as 17.64%. Further, the “total cell death (apoptosis induction)” value in the data set on MCF-7 cells [3] (control 0.73%) is 46.75%. The necrotic cells in the data set on MCF-7 cells [3] (control 1.34%) is 5.39%. Further, in the data set with MDA-MB 231 cells (Homo sapiens, MDA-MB-231, 72 h, read-out: MDA-MB 231 IC50), the IC50 stood at 826 ± 46 nM. Moreover, the “MDA-MB 231 SI (selectivity index)” value in the data set with MDA-MB 231 cells (over Wi-38 normal cells) amounted to 0.969. In addition, the IC50 in the data set on MCF-7 cells [4] (Homo sapiens, MCF7, 72 h, read-out: MCF-7 IC50) was found to be 50 ± 8 nM. Besides, in the data set with MCF-7 cells [4] (MTT, cell line not given, fits MCF-7 IC50 values), the “cytotoxicity compared to doxorubicin” value is given as “surpassed doxorubicin”. In addition, in the data set with MCF-7 cells [4] (over Wi-38 normal cells), the “MCF-7 SI (selectivity index)” value is recorded as 16.02.

Source of the values: article PMC11097374 (ACS Omega, 2024).
